TAAR1 ag = human TAAR1 agonism. CHO RD-HGA16 TAAR1, Fluo-8 calcium fluorescence; vehicle wells 0%, saturating PEA agonist 100%. activation, % at 3 µM. 0.99% of 360,000 active;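 active = activation above the mean activation of all test compounds in the run plus 3 SD, cut at about 38% in these data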
Target sequence (Q96RJ0 whole entry, looked up): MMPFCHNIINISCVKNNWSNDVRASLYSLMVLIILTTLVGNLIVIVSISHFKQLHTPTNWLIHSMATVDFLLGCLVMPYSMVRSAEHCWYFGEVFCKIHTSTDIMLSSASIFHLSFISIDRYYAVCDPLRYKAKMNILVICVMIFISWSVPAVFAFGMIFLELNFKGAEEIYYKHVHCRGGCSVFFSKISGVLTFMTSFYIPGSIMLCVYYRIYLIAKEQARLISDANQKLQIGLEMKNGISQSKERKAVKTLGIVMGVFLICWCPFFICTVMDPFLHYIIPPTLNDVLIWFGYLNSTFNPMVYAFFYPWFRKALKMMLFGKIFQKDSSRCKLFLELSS
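System: CHO-derived RD-HGA16 cells with stable Gα16 and human TAAR1 / Times: 17-24 h plating, Fluo-8 75 min 37 °C, 30 min RT / Technique: calcium-sensitive Fluo-8 signal, excitation 470-495, emission 515-575 nm / Measure: % activation relative to PEA EC100 response / Benchmarks: DMSO and PEA EC100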
OXTR potentiate = potentiators of human oxytocin receptor; CHO-OTR cells, Fluo-8 calcium fluorescence, potentiator mode; 0% = oxytocin EC15, 100% = EC100; activation, % at 3 µM; 0.061% of 320,000 active; AID 2445;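 active = activation above that plate's cutoff, the mean activation of tested compounds plus 3 SD, cut at about 6.6% in these data, passing the limit was not always enough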
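Replication – single well per compound, singlicate · Assay system – CHO cell line stably expressing human OTR · Timing – 6 min pre-incubation, 100 s read · Measure – normalized max/min fluorescence ratio, % activation · Doses – 3.0 µM, one dose · Detection – Fluo-8 calcium dye fluorescence · Probe or stimulus – oxytocin near EC15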
TAAR1 antag = human TAAR1 antagonism; Q96RJ0; CHO RD-HGA16 TAAR1, Fluo-8 calcium fluorescence, antagonist; inhibition, % at 3 µM; 1.5% of 360,000 active;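 active = inhibition above a per-plate cutoff, the mean inhibition of test compounds on that plate plus 3 SD, cut at about 49% in these data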
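Test system: CHO RD-HGA16 cells bearing hTAAR1 | Reagent: β-PEA, EC80 | Compound dosing: 3 µM, single point | Schedule: Dye loading 75 min at 37 °C, then 30 min room temperature | Signal: Calcium fluorescence with Fluo-8 | Evaluation: Percent inhibition of PEA-evoked calcium signal, max/basal emission ratio | Control set: DMSO-only wells and EC80 β-PEA-stimulated wells | Repeats: Singlicate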
OXTR ag = activates the human oxytocin receptor; P30559; CHO-OTR cells, Fluo-8 calcium fluorescence; normalized: DMSO 0%, oxytocin 100%; activation, % at 3 µM; 0.32% of 320,000 active; AID 2435;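 active = activation above the mean of all tested compounds plus 3 SD, cutoff set per screening run, cut at about 20% in these data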;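 note: peak over basal fluorescence ratio from a 100 s FLIPR kinetic read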
V1aR counter = V1a receptor agonism, counter-screen for OXTR agonists. CHO-V1R cells, Fluo-8 calcium fluorescence, agonist mode; 0% DMSO, 100% 3 nM vasopressin. 0.25% of 320,000 active. activation, % at 3 µM. AID 2797;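 active = activation above the mean activation of all tested compounds plus 3 SD, per screening run, cut at about 20% in these data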;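 note: signal is peak over basal fluorescence ratio across a 100 second FLIPR read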
A number is an active result; – = inactive; · = not tested or not shown. Hits are enriched below; roughly 2.3% of the tested compounds scored in any of these assays.

SMILES	TAAR1 ag	OXTR potentiate	TAAR1 antag	OXTR ag	V1aR counter
CC(=O)c1c(C)oc2ccc(N(C(C)=O)S(=O)(=O)c3cccc4cccnc34)cc12	–	–	59	–	–
CC(C)(C)OC(=O)N1CCCC(C(=O)Nc2cccc(C(=O)NCCc3ccccc3)c2)C1 (centres undefined)	–	·	49	·	·
CN(Cc1nc(-c2cnccn2)no1)CC(O)c1ccccc1 (centres undefined)	–	–	–	–	–
N/C(=N\OC(=O)COc1ccc2ccccc2c1)c1ccccn1	48	–	–	–	–
O=C(Nc1cccc(-n2cnnn2)c1)c1cc(Cl)nc(Cl)c1	48.8	–	–	–	–
COc1ccccc1C(CNC(=O)C(CCSC)NC(=O)c1ccccc1Cl)N1CCCC1 (centres undefined)	–	·	–	·	·
COc1cc(OC)c(C2CC(=O)N3CN(C)CSC3=C2C#N)cc1OC (centres undefined)	–	–	–	–	–
CCC(=O)N1c2ccccc2NC2=C(C(=O)CC(c3ccco3)C2)C1c1ccco1 (centres undefined)	–	–	–	–	–
Cc1cc(C)c(NC(=O)CN(C)CC(=O)Nc2cccc(S(=O)(=O)N(C)c3ccccc3)c2)c(C)c1	43.7	–	88.7	–	–
COC(=O)Cn1c(O)c(N=NC(=O)CNC(=O)c2ccncc2)c2ccccc21	–	–	–	–	–
CC(CCc1ccccn1)(CCc1ccccn1)C(=O)c1ccccc1	–	·	53	·	·
CS(=O)(=O)Nc1cccc(NC(=O)c2cccc3c(-c4ccc(F)c(F)c4)coc23)c1	–	·	64.2	·	·
COc1ccccc1OCCCCn1ncc2ccc(OC)c(OC)c2c1=O	–	–	–	–	–
O=C(COc1ccccc1)NC(=S)Nc1cccc2c(O)cccc12	42	·	–	·	·
Cc1cc(=O)oc2c3c(cc(OCC(=O)Nc4ccc(CCO)cc4)c12)OC(C)(C)CC3	–	–	50.9	–	–
C=CCn1cc(CN2CCC(C(=O)Nc3cccc(-c4cccc(F)c4)c3)CC2)c(C)n1	–	–	–	–	–
COc1ccc(C(=O)CSc2nnc(NC(=O)C3CC(=O)N(c4ccccc4C)C3)s2)cc1 (centres undefined)	–	–	53	–	–
COc1cc(NC(=O)COc2ccc(-n3cnnn3)cc2)cc(OC)c1OC	–	–	–	–	–
O=C(Nc1ccc(F)cc1)c1ccccc1F	–	–	–	–	–
O=c1ccsn1Cc1ccccc1	43.6	–	–	–	–
COc1ccc(S(=O)(=O)N2CCCCC2)cc1NC(=O)CN(C)C1CCCCC1	–	–	–	–	–
C=CCn1cnc2c(c1=O)c1nc3ccccc3nc1n2/N=C/c1cc(OC)c(OC)c(OC)c1	–	–	–	–	–
COc1ccc(C(=O)NNC(=S)NC(=O)c2ccc(F)cc2)cc1Br	51	–	–	68	76
CN(C)C(=O)c1cn(-c2ccccc2)nc1-c1cccs1	–	–	–	–	–
CC(C)(C)c1ccc(CC(=O)N2CCC2(C)C(=O)Nc2cnc3ccccc3c2)cc1 (centres undefined)	–	·	52.6	·	·
SMILES	TAAR1 ag	OXTR potentiate	TAAR1 antag	OXTR ag	V1aR counter
O=c1c2ccccc2sn1-c1nccs1	46.6	·	–	·	·
O=c1c2cc(Br)ccc2nc(-c2ccc(Cl)cc2)n1O	–	–	–	–	–
COc1ccc(COC(=O)c2ccc(S(=O)(=O)N3CCC(C)CC3)cc2)cc1	–	·	–	·	·
Cc1csc(NC(=O)CCc2nc3ccccc3s2)n1	–	–	–	–	–
CC(C)Cc1ccc(C(C)C(=O)Nc2ccccc2O)cc1 (centres undefined)	76.8	–	92.3	42.0	39.8
CC(C)C1=CC2C3C(C(C(C)C)=CC(=O)[C@@]3(C)O)C1C(=O)C2(C)O (some centres undefined)	–	·	–	·	·
CCOC(=O)C1CCCN(C(=O)COc2ccc(C(=O)c3ccccc3)cc2)C1 (centres undefined)	–	·	–	·	·
Cc1ccc([N+](=O)[O-])cc1NC(=O)c1ccc(C(C)(C)C)cc1	–	–	53	–	–
Cc1ccc(NC(=O)/C=C/c2ccc(S(=O)(=O)N3CCOCC3)cc2)cc1S(=O)(=O)N(C)C	–	·	66.5	·	·
O=C(N/N=C/C=C\c1ccccc1[N+](=O)[O-])c1cc(-c2ccc3ccccc3c2)n[nH]1	–	·	53	·	·
O=c1c2cc(C(F)(F)F)ccc2sn1-c1ccccc1	–	·	–	·	·
Cc1ccc2nc(SCC(=O)c3ccc(O)cc3O)[nH]c2c1	41	–	–	–	–
CCC1Oc2ccccc2C(=O)N(CC(=O)c2ccc3c(c2)OCCO3)C1=O (centres undefined)	–	–	–	–	–
COc1ccc(S(=O)(=O)N2CCCCC2)cc1NC(=O)CN(Cc1ccco1)Cc1ccco1	–	–	63.9	–	–
Cc1ccc(CN2CCC(c3nc4ccc(Cl)cc4[nH]3)CC2)cc1	–	–	–	–	–
O=C(NCc1ccc(Cl)cc1)c1ccc(-n2cccn2)nc1	41.0	–	–	–	–
CC(=O)c1ccc(NC(=O)COC(=O)c2c[nH]c3ccccc23)cc1	–	–	–	–	–
COc1ccc(N2CCN(C(=O)c3sc4ncn(CC(=O)N5CCCCC5C)c(=O)c4c3C)CC2)cc1 (centres undefined)	–	–	–	–	–
COc1ccc(CCNC(=O)C(=O)NCC2CCCN2S(=O)(=O)c2cccs2)cc1 (centres undefined)	–	–	–	–	–
COc1ccc([C@H]2CC(=O)C=C(c3cccc(OC)c3)C2)cc1	–	–	–	–	–
CCc1ccc(NC(=O)c2ccc(F)c(S(=O)(=O)N(CC)c3ccccc3)c2)cc1	–	–	59	–	–
Cc1ccc(NC(=O)N2CC(C)OC(C)C2)cc1[N+](=O)[O-] (centres undefined)	–	·	–	·	·
CN(C)c1ccc(CC(=O)N2CCCC(c3cc(C(=O)Nc4ccc(C(C)(C)C)cc4)no3)C2)cc1 (centres undefined)	–	·	55.5	·	·
O=C(COC(=O)c1ccc(Cl)c(S(=O)(=O)NCc2ccccc2)c1)NCC1CCCO1 (centres undefined)	–	–	–	–	–
Cc1ncc(C(O)c2ccc(N(C)C)cc2)n1Cc1ccccc1 (centres undefined)	–	·	–	·	·
Cc1ccc2c(c1C)-c1c(ccc(C)c1C)C(=O)C2=O	–	·	61.6	·	·
Cc1ccc(/C=C2/NC(=O)N(Cc3ccccc3)C2=O)s1	39.8	–	–	–	–
CCOC(=O)C1CCN(c2cc3c(cc2NC(=O)c2ccccc2Cl)n(C)c(=O)n3C)CC1	–	–	56	–	–
COc1ccc(CNC(=O)c2csc(Cc3ccccc3)n2)cc1	–	–	–	–	–
N#Cc1c(SC(C(=O)O)c2ccccc2)nc2c(c1-c1cccs1)CCCC2 (centres undefined)	38	–	–	–	–

Bioassay records deposited in PubChem by The Scripps Research Institute Molecular Screening Center.
